Laboratory results: ChEMBL document CHEMBL2177038 (J Med Chem, 2012)

Columns and labels:
Cannabinoid receptor 2 [1] = biological target: T1, Cannabinoid receptor 2 (Homo sapiens, UniProt P34972); experiment: Displacement of [3H]CP55940 from human CB2 receptor expressed in CHO cells incubated for 1 hr; assay type: cell-based
Homo sapiens = species: Homo sapiens; experiment: Selectivity index, ratio of Ki for human CB1 receptor to KI for human CB2 receptor
Cannabinoid receptor 1 = Cannabinoid receptor 1 (Homo sapiens, UniProt P21554); experiment: biochemical; assay type: cell-based, CHO
Chain of Cannabinoid receptor 1 (P21554 whole entry): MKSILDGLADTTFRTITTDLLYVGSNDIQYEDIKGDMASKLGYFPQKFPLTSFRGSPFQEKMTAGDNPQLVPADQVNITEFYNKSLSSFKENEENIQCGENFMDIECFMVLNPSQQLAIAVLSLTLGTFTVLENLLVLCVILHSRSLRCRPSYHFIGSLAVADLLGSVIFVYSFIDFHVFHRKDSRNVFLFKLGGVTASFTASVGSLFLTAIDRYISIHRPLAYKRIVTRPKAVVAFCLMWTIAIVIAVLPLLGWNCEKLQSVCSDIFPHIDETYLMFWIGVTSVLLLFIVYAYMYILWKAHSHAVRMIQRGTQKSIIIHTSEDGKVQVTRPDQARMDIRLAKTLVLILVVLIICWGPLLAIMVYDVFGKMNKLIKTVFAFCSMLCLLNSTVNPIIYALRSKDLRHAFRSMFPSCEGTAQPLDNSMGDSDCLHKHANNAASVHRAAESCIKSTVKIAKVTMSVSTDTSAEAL

Bone marrow cell [2] = experiment: Inhibition of osteoclastogenesis in human mononuclear bone marrow cells incubated for 3 weeks at 37 degC by osteoclast formation assay; assay type: functional, cell-based
Summary of the method: (§1)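 Nonadherent human marrow mononuclear cells from healthy donors, 2×10^5 per well, in MEM with 20% horse serum, 10 ng/mL M-CSF and 25 ng/mL RANKL (legend states RANKL 50 ng/mL). Compounds present throughout, with drug-containing half-medium changes twice weekly; 3 weeks at 37 °C, 5% CO2. 23c6 antibody stain; 23c6+ cells with ≥3 nuclei counted; triplicate, mean ± SD.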

Bone marrow cell [3] = experiment: Inhibition of osteoclastogenesis in human mononuclear bone marrow cells at 0.1 uM incubated for 3 weeks at 37 degC by osteoclast formation assay; assay type: functional; settings: 504 h; summary of the method: as §1
Bone marrow cell [4] = experiment: Inhibition of osteoclastogenesis in human mononuclear bone marrow cells at 10 uM incubated for 3 weeks at 37 degC by osteoclast formation assay; assay type: functional; settings: 504 h; summary of the method: as §1
Bone marrow cell [5] = experiment: Inhibition of osteoclastogenesis in human mononuclear bone marrow cells at 1 uM incubated for 3 weeks at 37 degC by osteoclast formation assay; assay type: functional; settings: 504 h; summary of the method: as §1
PBMC = experiment: Toxicity against human PBMC assessed effect on cell viability at 1 to 10 uM incubated for 72 hrs by trypan blue dye exclusion method; assay type: cell-based
Summary of the method: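 PBMC from healthy medication-free donors, isolated on Ficoll-Hypaque, washed in ice-cold PBS. Cells held in medium with 10% inactivated FBS and 2 mM glutamine (5×10^5/mL; legend 10^5 cells/well). Compounds come from a 50 mM DMSO stock, final DMSO 0.02%, exposure 72 h. Viability read by trypan blue exclusion; three assays, mean ± SD.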

Cannabinoid receptor 2 [6] = biological target: T1, Cannabinoid receptor 2; experiment: Inverse agonist activity at human CB2 receptor expressed in CHO cells assessed as increase in forskolin-induced cAMP accumulation incubated for 45 mins by TR-FRET method based LANCE cAMP assay; assay type: functional, cell-based

T1 sequence (P34972 whole entry): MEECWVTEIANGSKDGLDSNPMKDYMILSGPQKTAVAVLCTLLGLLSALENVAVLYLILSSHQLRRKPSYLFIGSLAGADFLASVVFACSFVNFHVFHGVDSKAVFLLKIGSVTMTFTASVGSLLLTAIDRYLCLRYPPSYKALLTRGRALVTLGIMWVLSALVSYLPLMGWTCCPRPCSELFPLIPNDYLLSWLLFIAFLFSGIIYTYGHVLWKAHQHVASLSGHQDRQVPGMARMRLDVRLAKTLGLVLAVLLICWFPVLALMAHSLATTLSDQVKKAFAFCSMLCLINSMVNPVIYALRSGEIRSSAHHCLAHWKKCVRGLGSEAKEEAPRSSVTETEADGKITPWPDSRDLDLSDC

CCN(CC)c1ccc(C(NC(=O)/C=C/c2ccccc2)NC(=O)/C=C/c2ccccc2)cc1
Ki (Cannabinoid receptor 2 [1]): 0.167 µM | Ratio Ki (Homo sapiens): > 119 | Ki (Cannabinoid receptor 1): > 20 µM

O=C(Cc1ccccc1)NC(NC(=O)Cc1ccccc1)c1ccc(N2CCCCC2)cc1
Ratio Ki (Homo sapiens): > 34 | Ki (Cannabinoid receptor 1): > 20 µM

O=C(Cc1ccccc1)NC(NC(=O)Cc1ccccc1)c1ccc(C(F)(F)F)cc1
Ratio Ki (Homo sapiens): > 34 | Ki (Cannabinoid receptor 1): > 20 µM

Cc1ccc(Cn2nc(C(=O)NC3C4(C)CCC(C4)C3(C)C)cc2-c2ccc(Cl)c(C)c2)cc1 (centres undefined)
inhibition (Bone marrow cell [2]): Dose-dependent effect

COc1ccc(C(NC(=O)Cc2ccc(C(F)(F)F)cc2)NC(=O)Cc2ccc(C(F)(F)F)cc2)cc1
Ki (Cannabinoid receptor 2 [1]): > 20 µM

CCN(CC)c1ccc(C(NC(=O)Cc2ccccc2)NC(=O)Cc2ccccc2)cc1
inhibition at 0.1 µM (Bone marrow cell [3]): 72% | inhibition at 10 µM (Bone marrow cell [4]): 84% | inhibition at 1 µM (Bone marrow cell [5]): 79% | inhibition (Bone marrow cell [2]): Dose-dependent effect | Ratio Ki (Homo sapiens): > 313 | Ki (Cannabinoid receptor 1): > 20 µM | Activity (PBMC): Non-toxic | EC50 (Cannabinoid receptor 2 [6]): 0.00573 µM

O=C(Cc1ccccc1)NC(NC(=O)Cc1ccccc1)c1ccc(N2CCCC2)cc1
Ki (Cannabinoid receptor 2 [1]): 0.071 µM | Ratio Ki (Homo sapiens): > 281 | Ki (Cannabinoid receptor 1): > 20 µM | EC50 (Cannabinoid receptor 2 [6]): 0.0171 µM

O=C(Cc1ccc(Cl)cc1)NC(NC(=O)Cc1ccc(Cl)cc1)c1ccc(F)cc1
Ki (Cannabinoid receptor 2 [1]): > 20 µM

O=C(Cc1ccccc1)NC(NC(=O)Cc1ccccc1)c1ccc([N+](=O)[O-])cc1
Ki (Cannabinoid receptor 2 [1]): > 20 µM

CC(C)c1ccc(C(NC(=O)Cc2ccccc2)NC(=O)Cc2ccccc2)cc1
inhibition (Bone marrow cell [2]): Dose-dependent effect | Ki (Cannabinoid receptor 1): > 20 µM | Activity (PBMC): Non-toxic | EC50 (Cannabinoid receptor 2 [6]): 0.00411 µM

CN(C)c1ccc(C(NC(=O)Cc2ccccc2)NC(=O)Cc2ccccc2)cc1
inhibition (Bone marrow cell [2]): Dose-dependent effect | Ratio Ki (Homo sapiens): > 26 | Ki (Cannabinoid receptor 1): > 20 µM | Activity (PBMC): Non-toxic | EC50 (Cannabinoid receptor 2 [6]): 0.159 µM

CCN(CC)c1ccc(C(NC(=O)C(C)(C)C)NC(=O)C(C)(C)C)cc1
Ki (Cannabinoid receptor 1): > 20 µM

COc1ccc(C(NC(=O)Cc2ccccc2)NC(=O)Cc2ccccc2)cc1
Ratio Ki (Homo sapiens): > 26 | Ki (Cannabinoid receptor 1): > 20 µM

CC(C)Oc1ccc(C(NC(=O)Cc2ccccc2)NC(=O)Cc2ccccc2)cc1
inhibition (Bone marrow cell [2]): Dose-dependent effect | Ki (Cannabinoid receptor 1): > 20 µM | Activity (PBMC): Non-toxic

O=C(Cc1ccccc1)NC(/C=C/c1ccccc1)NC(=O)Cc1ccccc1
Ki (Cannabinoid receptor 1): > 20 µM

CCN(CC)c1ccc(C(NC(=O)C(C)C)NC(=O)C(C)C)cc1
Ki (Cannabinoid receptor 1): > 20 µM

CCCCCCCC(=O)NC(NC(=O)CCCCCCC)c1ccc(N(CC)CC)cc1
Ratio Ki (Homo sapiens): > 136 | Ki (Cannabinoid receptor 1): > 20 µM

CCCCCC(=O)NC(NC(=O)CCCCC)c1ccc(N(CC)CC)cc1
Ratio Ki (Homo sapiens): > 800 | Ki (Cannabinoid receptor 1): > 20 µM | EC50 (Cannabinoid receptor 2 [6]): 0.0134 µM

O=C(Cc1ccc(C(F)(F)F)cc1)NC(NC(=O)Cc1ccc(C(F)(F)F)cc1)c1ccc(Cl)cc1
Ki (Cannabinoid receptor 2 [1]): > 20 µM

O=C(Cc1ccc(C(F)(F)F)cc1)NC(NC(=O)Cc1ccc(C(F)(F)F)cc1)c1ccccc1
Ki (Cannabinoid receptor 2 [1]): > 20 µM

CCCN(CCC)c1ccc(C(NC(=O)Cc2ccccc2)NC(=O)Cc2ccccc2)cc1
Ki (Cannabinoid receptor 2 [1]): 0.022 µM | Ki (Cannabinoid receptor 1): > 20 µM | EC50 (Cannabinoid receptor 2 [6]): 0.0283 µM

CCCCC(=O)NC(NC(=O)CCCC)c1ccc(N(CC)CC)cc1
Ratio Ki (Homo sapiens): > 109 | Ki (Cannabinoid receptor 1): > 20 µM

Cc1ccc(Cn2nc(C(=O)N[C@@H]3C(C)(C)[C@@H]4CC[C@@]3(C)C4)cc2-c2ccc(Cl)c(C)c2)cc1 [SR-144528]
Activity (PBMC): Non-toxic

COc1ccc(C(NC(=O)Cc2ccc(Cl)cc2)NC(=O)Cc2ccc(Cl)cc2)cc1
Ratio Ki (Homo sapiens): > 65 | Ki (Cannabinoid receptor 1): > 20 µM

O=C(Cc1ccc(C(F)(F)F)cc1)NC(NC(=O)Cc1ccc(C(F)(F)F)cc1)c1ccccc1F
Ki (Cannabinoid receptor 2 [1]): > 20 µM

O=C(Cc1ccccc1)NC(NC(=O)Cc1ccccc1)c1ccc(N(Cc2ccccc2)Cc2ccccc2)cc1
Ki (Cannabinoid receptor 2 [1]): 0.203 µM | Ratio Ki (Homo sapiens): > 99 | Ki (Cannabinoid receptor 1): > 20 µM

CCN(CC)c1ccc(C(NC(=O)CCc2ccccc2)NC(=O)CCc2ccccc2)cc1
Ki (Cannabinoid receptor 2 [1]): 0.213 µM | Ki (Cannabinoid receptor 1): > 20 µM

O=C(Cc1ccc(Cl)cc1)NC(NC(=O)Cc1ccc(Cl)cc1)c1ccc([N+](=O)[O-])cc1
Ki (Cannabinoid receptor 2 [1]): > 20 µM

Cc1ccc(C(NC(=O)Cc2ccc(Cl)cc2)NC(=O)Cc2ccc(Cl)cc2)cc1
Ratio Ki (Homo sapiens): > 43 | Ki (Cannabinoid receptor 1): > 20 µM

CCCCCCCCCC(=O)NC(NC(=O)CCCCCCCCC)c1ccc(N(CC)CC)cc1
Ki (Cannabinoid receptor 1): > 20 µM

O=C(Cc1ccc(C(F)(F)F)cc1)NC(NC(=O)Cc1ccc(C(F)(F)F)cc1)c1ccc(C(F)(F)F)cc1
Ki (Cannabinoid receptor 2 [1]): > 20 µM

O=C(Cc1ccc(Cl)cc1)NC(NC(=O)Cc1ccc(Cl)cc1)c1ccccc1
Ki (Cannabinoid receptor 2 [1]): > 20 µM

O=C(Cc1ccc(Cl)cc1)NC(NC(=O)Cc1ccc(Cl)cc1)c1ccc(Cl)cc1
Ratio Ki (Homo sapiens): > 130 | Ki (Cannabinoid receptor 1): > 20 µM

CCCCN(CCCC)c1ccc(C(NC(=O)Cc2ccccc2)NC(=O)Cc2ccccc2)cc1
Ratio Ki (Homo sapiens): > 90 | Ki (Cannabinoid receptor 1): > 20 µM

O=C(Cc1ccc(Cl)cc1)NC(NC(=O)Cc1ccc(Cl)cc1)c1ccccc1C(F)(F)F
Ratio Ki (Homo sapiens): > 127 | Ki (Cannabinoid receptor 1): > 20 µM

O=C(Cc1ccccc1)NC(CCc1ccccc1)NC(=O)Cc1ccccc1
Ki (Cannabinoid receptor 1): > 20 µM

Nc1ccc(C(NC(=O)Cc2ccccc2)NC(=O)Cc2ccccc2)cc1
Ki (Cannabinoid receptor 2 [1]): 12.6 µM

O=C(Cc1ccccc1)NC(Cc1ccccc1)NC(=O)Cc1ccccc1
Ki (Cannabinoid receptor 2 [1]): > 20 µM | Ki (Cannabinoid receptor 1): > 20 µM

O=C(Cc1ccc(Cl)cc1)NC(NC(=O)Cc1ccc(Cl)cc1)c1ccc(C(F)(F)F)cc1
Ratio Ki (Homo sapiens): > 198 | Ki (Cannabinoid receptor 1): > 20 µM

CCN(CC)c1ccc(C(NC(=O)c2ccccc2)NC(=O)c2ccccc2)cc1
Ratio Ki (Homo sapiens): > 29 | Ki (Cannabinoid receptor 1): > 20 µM

CCCCCC(NC(=O)Cc1ccccc1)NC(=O)Cc1ccccc1
Ki (Cannabinoid receptor 1): > 20 µM

O=C(Cc1ccc(C(F)(F)F)cc1)NC(NC(=O)Cc1ccc(C(F)(F)F)cc1)c1ccc(F)cc1
Ki (Cannabinoid receptor 2 [1]): > 20 µM

Cc1ccc(C(NC(=O)Cc2ccc(C(F)(F)F)cc2)NC(=O)Cc2ccc(C(F)(F)F)cc2)cc1
Ki (Cannabinoid receptor 2 [1]): > 20 µM
